Source: ChEMBL document CHEMBL1137711, “Design, synthesis, structure-activity relationship and antibacterial activity series of novel imidazo fused quinolone carboxamides” (2009)
Converted amounts (≈) assume the structure as drawn. The source made the active and inactive calls. The calls are words filed in the database; no cut-off is given here.

How the values were obtained:
Format in all cases: functional
[1] = system: Bacillus subtilis; test: Antibacterial activity against Bacillus subtilis after 24 hrs by broth dilution method
Summary of the method: (§1)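 MIC by broth dilution (NCCLS 1982) in nutrient broth, test compound serially diluted across tubes 1–9. Each tube receives 0.5 ml overnight culture. Incubation 37 °C for 24 h, then turbidity read. DMSO as negative control, ciprofloxacin as reference.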

[2] = system: Lysinibacillus sphaericus; test: Antibacterial activity against Bacillus sphaericus after 24 hrs by broth dilution method
Summary of the method: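 Broth dilution per NCCLS 1982: test agent serially diluted across tubes 1–9 of sterile nutrient broth; 0.5 ml overnight culture added to each tube; incubated at 37 °C for 24 h, then turbidity read to give the minimum inhibitory concentration. DMSO served as negative control; ciprofloxacin run alongside.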

[3] = system: Staphylococcus aureus; test: Antibacterial activity against Staphylococcus aureus after 24 hrs by broth dilution method; summary of the method: as §1
[4] = system: Pseudomonas aeruginosa; test: Antibacterial activity against Pseudomonas aeruginosa after 24 hrs by broth dilution method; summary of the method: as §1
[5] = system: Klebsiella aerogenes; test: Antibacterial activity against Klebsiella aerogenes after 24 hrs by broth dilution method; summary of the method: as §1
[6] = system: Chromobacterium violaceum; test: Antibacterial activity against Chromobacterium violaceum after 24 hrs by broth dilution method; summary of the method: as §1

CNC(=O)c1cn2c(-c3ccccc3)nc3c(NC)c(F)cc(c1=O)c32
MIC [1]: 12.5 µg/mL (≈ 35.7 µM) | MIC [2]: 25 µg/mL (≈ 71.4 µM) | MIC [3]: 6.25 µg/mL (≈ 17.8 µM) | MIC [4]: 12.5 µg/mL (≈ 35.7 µM) | MIC [5]: inactive | MIC [6]: 12.5 µg/mL (≈ 35.7 µM)

CNC(=O)c1cn2c(-c3ccc(C)cc3)nc3c(NC)c(F)cc(c1=O)c32
MIC [1]: 25 µg/mL (≈ 68.6 µM) | MIC [2]: 12.5 µg/mL (≈ 34.3 µM) | MIC [3]: 12.5 µg/mL (≈ 34.3 µM) | MIC [4]: 6.25 µg/mL (≈ 17.2 µM) | MIC [5]: inactive | MIC [6]: 6.25 µg/mL (≈ 17.2 µM)

O=C(O)c1cn(C2CC2)c2cc(N3CCNCC3)c(F)cc2c1=O [CIPROFLOXACIN]
MIC [1]: 0.78 µg/mL (≈ 2.35 µM) | MIC [2]: 0.78 µg/mL (≈ 2.35 µM) | MIC [3]: 0.39 µg/mL (≈ 1.18 µM) | MIC [4]: 0.78 µg/mL (≈ 2.35 µM) | MIC [5]: 0.78 µg/mL (≈ 2.35 µM) | MIC [6]: 0.39 µg/mL (≈ 1.18 µM)

CNC(=O)c1cn2c(-c3ccc([N+](=O)[O-])cc3)nc3c(NC)c(F)cc(c1=O)c32
MIC [1]: 12.5 µg/mL (≈ 31.6 µM) | MIC [2]: 12.5 µg/mL (≈ 31.6 µM) | MIC [3]: 12.5 µg/mL (≈ 31.6 µM) | MIC [4]: inactive | MIC [5]: inactive | MIC [6]: 25 µg/mL (≈ 63.2 µM)

CCCc1nc2c3c(cc(F)c2n1C)c(=O)c(C(=O)NC)cn3CC
MIC [1]: 12.5 µg/mL (≈ 36.3 µM) | MIC [2]: 50 µg/mL (≈ 145 µM) | MIC [3]: 25 µg/mL (≈ 72.6 µM) | MIC [4]: 25 µg/mL (≈ 72.6 µM) | MIC [5]: 12.5 µg/mL (≈ 36.3 µM) | MIC [6]: 25 µg/mL (≈ 72.6 µM)

CNC(=O)c1cn2c(-c3ccc(Cl)cc3)nc3c(NC)c(F)cc(c1=O)c32
MIC [1]: 25 µg/mL (≈ 65 µM) | MIC [2]: 25 µg/mL (≈ 65 µM) | MIC [3]: 25 µg/mL (≈ 65 µM) | MIC [4]: 25 µg/mL (≈ 65 µM) | MIC [5]: inactive | MIC [6]: 6.25 µg/mL (≈ 16.2 µM)

CNC(=O)c1cn2c(-c3ccc(N(C)C)cc3)nc3c(NC)c(F)cc(c1=O)c32
MIC [1]: 25 µg/mL (≈ 63.5 µM) | MIC [2]: 25 µg/mL (≈ 63.5 µM) | MIC [3]: 12.5 µg/mL (≈ 31.8 µM) | MIC [4]: 6.25 µg/mL (≈ 15.9 µM) | MIC [5]: 25 µg/mL (≈ 63.5 µM) | MIC [6]: 12.5 µg/mL (≈ 31.8 µM)

CNC(=O)c1cn2c(-c3ccc(OC)cc3)nc3c(NC)c(F)cc(c1=O)c32
MIC [1]: 12.5 µg/mL (≈ 32.9 µM) | MIC [2]: 12.5 µg/mL (≈ 32.9 µM) | MIC [3]: 25 µg/mL (≈ 65.7 µM) | MIC [4]: 6.25 µg/mL (≈ 16.4 µM) | MIC [5]: inactive | MIC [6]: 25 µg/mL (≈ 65.7 µM)

CCCCCc1nc2c3c(cc(F)c2n1C)c(=O)c(C(=O)NC)cn3CC
MIC [1]: 25 µg/mL (≈ 67.1 µM) | MIC [2]: 50 µg/mL (≈ 134 µM) | MIC [3]: 25 µg/mL (≈ 67.1 µM) | MIC [4]: 25 µg/mL (≈ 67.1 µM) | MIC [5]: 12.5 µg/mL (≈ 33.6 µM) | MIC [6]: 25 µg/mL (≈ 67.1 µM)

CCn1cc(C(=O)NC)c(=O)c2cc(F)c3c(nc(CC(C)C)n3C)c21
MIC [1]: inactive | MIC [2]: inactive | MIC [3]: inactive | MIC [4]: 25 µg/mL (≈ 69.8 µM) | MIC [5]: 12.5 µg/mL (≈ 34.9 µM) | MIC [6]: 25 µg/mL (≈ 69.8 µM)

CCCCc1nc2c3c(cc(F)c2n1C)c(=O)c(C(=O)NC)cn3CC
MIC [1]: inactive | MIC [2]: inactive | MIC [3]: inactive | MIC [4]: 12.5 µg/mL (≈ 34.9 µM) | MIC [5]: 25 µg/mL (≈ 69.8 µM) | MIC [6]: 25 µg/mL (≈ 69.8 µM)

CCCCCCc1nc2c3c(cc(F)c2n1C)c(=O)c(C(=O)NC)cn3CC
MIC [1]: inactive | MIC [2]: inactive | MIC [3]: inactive | MIC [4]: 50 µg/mL (≈ 129 µM) | MIC [5]: 50 µg/mL (≈ 129 µM) | MIC [6]: 25 µg/mL (≈ 64.7 µM)

CNC(=O)c1cn2c(-c3ccco3)nc3c(NC)c(F)cc(c1=O)c32
MIC [1]: 6.25 µg/mL (≈ 18.4 µM) | MIC [2]: 25 µg/mL (≈ 73.5 µM) | MIC [3]: 6.25 µg/mL (≈ 18.4 µM) | MIC [4]: 12.5 µg/mL (≈ 36.7 µM) | MIC [5]: inactive | MIC [6]: 6.25 µg/mL (≈ 18.4 µM)

CNC(=O)c1cn2c(-c3ccc(O)cc3)nc3c(NC)c(F)cc(c1=O)c32
MIC [1]: 12.5 µg/mL (≈ 34.1 µM) | MIC [2]: 25 µg/mL (≈ 68.2 µM) | MIC [3]: 25 µg/mL (≈ 68.2 µM) | MIC [4]: inactive | MIC [5]: inactive | MIC [6]: 25 µg/mL (≈ 68.2 µM)

CCc1nc2c3c(cc(F)c2n1C)c(=O)c(C(=O)NC)cn3CC
MIC [1]: inactive | MIC [2]: inactive | MIC [3]: inactive | MIC [4]: inactive | MIC [5]: inactive | MIC [6]: inactive

CCn1cc(C(=O)NC)c(=O)c2cc(F)c3c(nc(C(C)C)n3C)c21
MIC [1]: 12.5 µg/mL (≈ 36.3 µM) | MIC [2]: 25 µg/mL (≈ 72.6 µM) | MIC [3]: 50 µg/mL (≈ 145 µM) | MIC [4]: 50 µg/mL (≈ 145 µM) | MIC [5]: 50 µg/mL (≈ 145 µM) | MIC [6]: 12.5 µg/mL (≈ 36.3 µM)

CNC(=O)c1cn2c(-c3ccc(F)cc3)nc3c(NC)c(F)cc(c1=O)c32
MIC [1]: 25 µg/mL (≈ 67.9 µM) | MIC [2]: 25 µg/mL (≈ 67.9 µM) | MIC [3]: 25 µg/mL (≈ 67.9 µM) | MIC [4]: 25 µg/mL (≈ 67.9 µM) | MIC [5]: inactive | MIC [6]: 6.25 µg/mL (≈ 17 µM)
